Legend:
Hepatitis C virus = experiment: Antiviral activity against Hepatitis C virus genotype 1b infected in human HBI10A cells assessed as inhibition of viral replication in presence of 10% FBS; assay type: functional, organism-based, Hepacivirus hominis
Summary of the method: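 HBI10A hepatoma cells stably carrying a genotype 1b subgenomic bicistronic HCV replicon; EC50 measured in the presence of 10% fetal bovine serum; mean of ≥3 experiments, SD within 20%.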

[1] = Prodrug activation in hamsters liver assessed as NTP formation at 10 mg/kg; assay type: organism-based; design: dose 10 mg/kg; details: cricetinae, in vivo
Summary of the method: (§1)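 Prodrug dosed at 10 mg/Kg in hamster; liver analysed for NTP and NMP species.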

[2] = Prodrug activation in hamsters liver assessed as NMP formation at 10 mg/kg; assay type: organism-based; design: dose 10 mg/kg; details: cricetinae, in vivo; summary of the method: as §1
[3] = Inhibition of Hepatitis C virus NS5B polymerase; design: species or system Hepacivirus hominis
Summary of the method: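 Nucleoside triphosphates tested in an NS5B polymerization assay on a heteromeric RNA template; IC50 given as mean of ≥3 experiments, SD within 20%.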

[4] = Oral bioavailability in Wistar Han rat at 1 mg/kg; assay type: ADME, organism-based; details: in vivo
Summary of the method: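 Pharmacokinetics in Wistar Han rats after 1 mg/Kg given intravenously and orally; parent nucleoside followed in plasma to derive clearance, volume of distribution and oral bioavailability (F).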

Liver [5] = experiment: Drug uptake in Wistar Han rat liver assessed as nucleotide triphosphate level per gram of tissue at 20 mg/kg, iv measured after 3 hrs; assay type: ADME, organism-based; design: dose 20 mg/kg, route intravenous; details: in vivo
Summary of the method: (§2)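 Wistar Han rats given 20 mg/Kg intravenously; NTP in liver measured up to 12 h after dosing, at 3, 6 and 12 h (nmol/g); parent nucleoside measured in plasma, and liver NTP/plasma nucleoside ratio computed at each timepoint.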

Liver [6] = experiment: Drug uptake in Wistar Han rat liver assessed as nucleotide triphosphate level per gram of tissue at 20 mg/kg, iv measured after 6 hrs; assay type: ADME, organism-based; design: dose 20 mg/kg, route intravenous; details: in vivo; summary of the method: as §2
Liver [7] = experiment: Drug uptake in Wistar Han rat liver assessed as nucleotide triphosphate level per gram of tissue at 20 mg/kg, iv measured after 12 hrs; assay type: ADME, organism-based; design: dose 20 mg/kg, route intravenous; details: in vivo; summary of the method: as §2
Nucleic Acid = experiment: Ratio of drug level in nucleotide triphosphate level in liver to parent compound level in plasma in Wistar Han rat at 20 mg/kg, iv measured after 3 to 12 hrs; assay type: ADME, organism-based; design: dose 20 mg/kg, route intravenous; details: in vivo; summary of the method: as §2
Liver [8] = experiment: Drug uptake in Wistar Han rat liver assessed as nucleotide triphosphate level per gram of tissue at 20 mg/kg, po measured after 12 hrs; assay type: ADME, organism-based; design: dose 20 mg/kg, route oral; details: in vivo
Summary of the method: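 Wistar Han rats dosed orally at 20 mg/Kg; NTP in liver measured 12 h after dosing, in nmol/g.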

[9] = Inhibition of human DNA polymerase alpha
[10] = Inhibition of human DNA polymerase beta
[11] = Inhibition of human DNA polymerase gamma

SMILES	EC50 (Hepatitis C virus) [µM]	IC50 [3] [µM]	further results
C[C@@]1(O)[C@H](O)[C@@H](CO)O[C@H]1n1cc(-c2nnco2)c2c(N)ncnc21	46		
CCOC(=O)[C@@H](C)NP(=O)(OC[C@H]1O[C@@H](n2cc(-c3ccn[nH]3)c3c(N)ncnc32)[C@](C)(F)[C@@H]1O)Oc1ccccc1 (stereo partly drawn)	> 50		Drug metabolism [1]: Not Active; Drug metabolism [2]: Active
CCOC(=O)[C@@H](C)NP(=O)(OC[C@H]1O[C@@H](n2cc(-c3ccn[nH]3)c3c(N)ncnc32)[C@](C)(O)[C@@H]1O)Oc1ccccc1 (stereo partly drawn)	1.8		
C[C@@]1(O)[C@H](O)[C@@H](COP(=O)(O)OP(=O)(O)OP(=O)(O)O)O[C@H]1n1ccc2c(N)ncnc21		0.1	
C[C@@]1(O)[C@H](O)[C@@H](CO)O[C@H]1n1cc(-c2cc[nH]n2)c2c(N)ncnc21	> 100		
C[C@@]1(O)[C@H](O)[C@@H](CO)O[C@H]1n1cc(-c2cn[nH]c2)c2c(N)ncnc21	30		
C[C@@]1(O)[C@H](O)[C@@H](CO)O[C@H]1n1cc(-c2ncccn2)c2c(N)ncnc21	> 100		
C[C@@]1(O)[C@H](O)[C@@H](CO)O[C@H]1n1cc(-c2ncco2)c2c(N)ncnc21	7.8		
Cn1cc(-c2cn([C@@H]3O[C@H](CO)[C@@H](O)[C@@]3(C)O)c3ncnc(N)c23)nn1	42		
C[C@@]1(O)[C@H](O)[C@@H](CO)O[C@H]1n1cc(-c2ncon2)c2c(N)ncnc21	1.9		bioavailability [4]: 14.7%; Drug uptake (Liver [5]): 11.9 nmol/g; Drug uptake (Liver [6]): 3.9 nmol/g; Drug uptake (Liver [7]): 0.5 nmol/g; Ratio (Nucleic Acid): 20; Drug uptake (Liver [8]): 0.4 nmol/g
Cc1noc(-c2cn([C@@H]3O[C@H](CO)[C@@H](O)[C@@]3(C)O)c3ncnc(N)c23)n1	42		
C[C@@]1(F)[C@H](O)[C@@H](CO)O[C@H]1n1cc(-c2ncon2)c2c(N)ncnc21	41		
C[C@@]1(F)[C@H](O)[C@@H](CO)O[C@H]1n1cc(-c2ncco2)c2c(N)ncnc21	37		
C[C@@]1(F)[C@H](O)[C@@H](CO)O[C@H]1n1cc(-c2ccn[nH]2)c2c(N)ncnc21	35		
C[C@@]1(O)[C@H](O)[C@@H](COP(=O)(O)OP(=O)(O)OP(=O)(O)O)O[C@H]1n1cc(-c2cc[nH]n2)c2c(N)ncnc21		0.1	IC50 [9]: > 10 µM; IC50 [10]: > 10 µM; IC50 [11]: > 10 µM
C[C@@]1(O)[C@H](O)[C@@H](COP(=O)(O)OP(=O)(O)OP(=O)(O)O)O[C@H]1n1cc(-c2cn[nH]c2)c2c(N)ncnc21		8.4	
C[C@@]1(O)[C@H](O)[C@@H](COP(=O)(O)OP(=O)(O)OP(=O)(O)O)O[C@H]1n1cc(-c2ncccn2)c2c(N)ncnc21		12	
C[C@@]1(O)[C@H](O)[C@@H](COP(=O)(O)OP(=O)(O)OP(=O)(O)O)O[C@H]1n1cc(-c2ncco2)c2c(N)ncnc21		0.5	
Cn1cc(-c2cn([C@@H]3O[C@H](COP(=O)(O)OP(=O)(O)OP(=O)(O)O)[C@@H](O)[C@@]3(C)O)c3ncnc(N)c23)nn1		8.4	
C[C@@]1(O)[C@H](O)[C@@H](COP(=O)(O)OP(=O)(O)OP(=O)(O)O)O[C@H]1n1cc(-c2ncon2)c2c(N)ncnc21		0.5	IC50 [9]: > 10 µM; IC50 [10]: > 10 µM; IC50 [11]: > 10 µM
Cc1noc(-c2cn([C@@H]3O[C@H](COP(=O)(O)OP(=O)(O)OP(=O)(O)O)[C@@H](O)[C@@]3(C)O)c3ncnc(N)c23)n1		8.4	
C[C@@]1(O)[C@H](O)[C@@H](COP(=O)(O)OP(=O)(O)OP(=O)(O)O)O[C@H]1n1cc(-c2nnco2)c2c(N)ncnc21		> 95	
C[C@@]1(F)[C@H](O)[C@@H](COP(=O)(O)OP(=O)(O)OP(=O)(O)O)O[C@H]1n1cc(-c2ncon2)c2c(N)ncnc21		0.4	
C[C@@]1(F)[C@H](O)[C@@H](COP(=O)(O)OP(=O)(O)OP(=O)(O)O)O[C@H]1n1cc(-c2ncco2)c2c(N)ncnc21		0.3	
C[C@@]1(F)[C@H](O)[C@@H](COP(=O)(O)OP(=O)(O)OP(=O)(O)O)O[C@H]1n1cc(-c2ccn[nH]2)c2c(N)ncnc21		0.07	IC50 [9]: > 10 µM; IC50 [10]: > 10 µM; IC50 [11]: > 10 µM
C[C@@]1(O)[C@H](O)[C@@H](CO)O[C@H]1n1ccc2c(N)ncnc21 [BETA-2'-C-METHYL-7-DEAZA-ADENOSINE]	0.3		

Source: ChEMBL document CHEMBL2057165, “Synthesis and antiviral properties of novel 7-heterocyclic substituted 7-deaza-adenine nucleoside inhibitors of Hepatitis C NS5B polymerase” (Bioorg Med Chem, 2012)
